Published values from different studies.
Lines come from different studies, so protocols differ.
Target: Serine/threonine-protein kinase SIK2 (SIK2, Homo sapiens, UniProt Q9H0K1)

The remaining activity of CC(C)(C)c1nc2c(s1)c1nc(N)ncc1c1ccc(NS(=O)(=O)c3c(F)cccc3F)c(F)c12 is reported as 101% (enzyme activity; inhibitor; radiometric; 1 µM).
CNCc1ccccc1-c1csc([C@@H](C)Nc2nc(C)nc3cc(OC)c(OC)cc23)c1 has a remaining binding of 100% (cell-free assay; competition with immobilised ligand; 1 µM).
For Nc1ncnc2occ(-c3ccc(NC(=O)Nc4cc(C(F)(F)F)ccc4F)cc3)c12, the remaining signal was 57% (cell-free assay; inhibitor; 20 µM).
O=C(Nc1cnn(-c2csc(C(=O)NC3COC3)c2)c1)Nc1c(F)cccc1Cl gave a remaining activity of 95.8% (enzyme activity; inhibitor; 5 µM).
COc1cc(/C=C/C(=O)CC(=O)/C=C/c2ccc(O)c(OC)c2)ccc1O gave an activity vs control of 83% (enzyme activity; inhibitor; 1 µM).
With Cc1nc(C2CCN(C(=O)c3ccc(OC(F)(F)F)cc3N)CC2)c2ncc(N3CCN(C)CC3)cc2n1 the remaining binding was 100% (cell-free assay; competition with immobilised ligand; 1 µM).
COc1cc(Nc2c(C#N)cnc3cc(OCCCN4CCN(C)CC4)c(OC)cc23)c(Cl)cc1Cl has a remaining signal of 1.93% (cell-free assay; 0.5 µM).
COc1cc(Nc2cnc(C#N)c(O[C@H](C)CN(C)C)n2)ncc1-c1cnn(C)c1 gave a remaining activity of 80% (enzyme activity; inhibitor; radiometric; 1 µM).
CN([C@@H]1CCc2c(CC(=O)O)c3cc(S(C)(=O)=O)ccc3n2C1)S(=O)(=O)c1ccc(F)cc1 gave a remaining binding of 93% (cell-free assay; competition with immobilised ligand; 1 µM).
Cc1sc(C(=O)NC2COC2)cc1-n1cc(NC(=O)Nc2c(F)cccc2Cl)cn1 gave a remaining activity of 89.8% (enzyme activity; inhibitor; 10 µM).
With CCN(CC)CCNC(=O)c1c(C)[nH]c(/C=C2\C(=O)Nc3ccc(F)cc32)c1C the remaining signal was 27.8% (cell-free assay; 0.5 µM).
The remaining activity of Cc1ccc(C(=O)Nc2ccc(CN3CCN(C)CC3)c(C(F)(F)F)c2)cc1C#Cc1cnc2cccnn12 is reported as 67% (enzyme activity; inhibitor; 23.5 nM).
With O=C(NCCCC1CCCCC1)c1ccc(CNC(=O)c2cnn(-c3ccccc3)c2C(F)(F)F)cc1 the remaining binding was 100% (cell-free assay; competition with immobilised ligand; 0.1 µM).
COc1cc(-c2cc(-c3ccc(N4CCNCC4)cc3)cnc2N)cc(OC)c1OC has an inhibition of 66% (enzyme activity; inhibitor; 0.1 µM).
For O=C(Nc1cccnn1)N1CCC(=Cc2cccc(Oc3ccc(C(F)(F)F)cn3)c2)CC1, the remaining binding was 100% (cell-free assay; competition with immobilised ligand; 1 µM).
The inhibition of COc1cc2ncnc(Nc3ccc(Oc4ccccc4)cc3C)c2cc1OC is reported as 3% (enzyme activity; inhibitor; 1 µM).
O=C1Nc2ccc(Cl)cc2C1=Cc1cc(Cl)c(O)c(Cl)c1 gave a remaining signal of 95% (cell-free assay; 0.5 µM).
For FC(F)(F)Oc1cccc(-c2cnc3ccc(-c4ccncc4)nn23)c1, the activity vs control was 68% (enzyme activity; inhibitor; radiometric; 1 µM).
